Source: PubChem BioAssay (The Scripps Research Institute Molecular Screening Center)
Compounds with a hit are over-represented: about 3.5% of the library has one in this group of screens.
mABHD4 FP – ABHD4 (mouse) inhibition, primary FP screen. AID 720543. hit rate 0.54% among 370,000. purified mABHD4, FP-Rh probe fluorescence polarization. inhibition, % at 8.92 µM. Q8VD66;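 active = inhibition exceeding the mean over every tested compound plus 3 SD, cut at about 30% in these data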;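 note: 0% = plate median of compound wells and 100% = S159A mutant with DMSO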
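assay system = mABHD4 protein | compound dosing = single nominal dose of 8.92 µM, 0.89% DMSO final | read-out basis = percent inhibition of probe binding, normalized to plate controls | schedule = Enzyme–compound pre-incubation 45 min, then probe 60 min, both 25 °C | detection = fluorescence polarization, excitation 525 nm, emission 598 nm, BODIPY TMR filters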
rCAG RNA binder – binds r(CAG) RNA repeats; r(CAG) RNA repeat, TO-PRO-1 dye displacement fluorescence; inhibition, % at 3 µM; hit rate 1.3% among 370,000;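 active = inhibition above the plate cutoff, the mean of all test compounds on that plate plus 3 SD, cut at about 35% in these data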;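 note: 0% = DMSO alone and 100% = 100 µM mitoxantrone as full dye displacement; higher means more dye released from RNA so lower well fluorescence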
PRMT1 inh – inhibitors of human PRMT1 | inhibition, % at 2.79 µM | Q99873 | hit rate 1.3% among 370,000 | recombinant PRMT1, activity-based probe fluorescence polarization;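 active = inhibition above about 21% made by adding two undisclosed values, limit read from the data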
TCR-CD3 inh – inhibitors of human TCR-CD3 interaction | inhibition, % at 9.4 µM | AID 651800 | TAMRA-labeled TCR probe fluorescence, biochemical | hit rate 0.37% among 360,000; in the data active = inhibition above about 19%;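 note: recombinant mutant TCR 2C K166C tagged with TAMRA read by polarization; 0% = receptor in buffer alone and 100% = receptor with positive control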
SIAE primary – blocks human sialic acid acetylesterase. Q9HAT2. SIAE FP-Rh probe binding, fluorescence polarization. inhibition, % at 9.66 µM. hit rate 0.69% among 370,000;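 active = inhibition above a cutoff: mean of compounds within the control limits plus 3 SD of those, cut at about 17% in these data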;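 note: 0% = plate median of compound wells and 100% = probe without SIAE protein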
Target sequence (Q9HAT2 whole entry, looked up): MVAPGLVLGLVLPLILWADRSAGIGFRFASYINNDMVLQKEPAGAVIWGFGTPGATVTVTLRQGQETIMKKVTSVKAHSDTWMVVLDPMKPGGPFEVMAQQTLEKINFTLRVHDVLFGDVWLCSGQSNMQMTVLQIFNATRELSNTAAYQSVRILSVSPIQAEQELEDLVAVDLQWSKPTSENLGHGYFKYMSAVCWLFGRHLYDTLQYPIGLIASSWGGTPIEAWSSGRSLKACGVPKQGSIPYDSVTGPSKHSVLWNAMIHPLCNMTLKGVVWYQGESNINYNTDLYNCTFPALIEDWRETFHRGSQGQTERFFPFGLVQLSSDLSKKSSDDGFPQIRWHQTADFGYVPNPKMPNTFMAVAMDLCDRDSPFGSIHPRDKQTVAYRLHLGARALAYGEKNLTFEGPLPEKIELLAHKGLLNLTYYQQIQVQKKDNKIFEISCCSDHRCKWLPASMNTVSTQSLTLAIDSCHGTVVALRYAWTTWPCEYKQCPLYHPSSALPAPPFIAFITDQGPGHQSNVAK
HTRA1 inh – HTRA1 (human) protease inhibition. inhibition, % at 5.96 µM. AID 504803. hit rate 0.5% among 340,000. recombinant HTRA1, FP-rhodamine activity-based probe, fluorescence polarization. Q92743; in the data active = inhibition above about 36%;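 note: 0% = enzyme with DMSO and 100% = wells lacking enzyme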
ABHD4 confirm – confirmation of mouse ABHD4 inhibitors; shares compounds with mABHD4 FP; purified mABHD4, FP-Rh probe fluorescence polarization; inhibition, % at 8.92 µM; hit rate 55% among 1,800; AID 720658;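 active = mean inhibition across replicates above the hit cutoff set in the primary screen, cut at about 30% in these data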;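 note: 0% = wild-type ABHD4 with DMSO and 100% = catalytically dead S159A mutant with DMSO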
* = called active by the depositor; x = not tested or not shown; ! = not confirmed by another sample.

SMILES	mABHD4 FP	rCAG RNA binder	PRMT1 inh	TCR-CD3 inh	SIAE primary	HTRA1 inh	ABHD4 confirm
CCn1c2c(n(C(C)=O)c1=O)C=C(C(=O)N1CCCC1)C(C)C(c1ccccc1)=C2 (stereo not drawn)	6.2	1.2	3.4	0.3	10.2	x	x
Cc1cc2cc(CNC(=O)c3ccc(Br)o3)ccc2[nH]1	7.2	9.2	19.3	2.8	5.4	12.2	x
O=C(/C=C/c1ccoc1)c1ccccc1O	-0.8	2.6	2.2	-3.9	-2.3	1.1	x
CC(=O)N1CCC(=NNc2nc3ccccc3[nH]2)CC1	29.7*	4.3	2.4	-3.1	8.8	x	6.9
COC(=O)[C@]12C[C@H](CC(=O)NCc3ccccc3)C(=O)N(CCC3=CCCCC3)C1=C[C@H](C1CCCC1)O[C@@H]2C	-10.2	2.3	3.3	x	-5.6	x	x
CCOC(=O)[C@]12CCCC=C1N(CCCOC)C(=O)[C@@H]2CC(=O)NCC1CCCCC1	1.2	-0.8	4.1	x	-0.3	x	x
Nc1cc2c(cc1Br)[nH]c(=O)c1ccccc12	31.1*	12.9	3.4	0.8	-2.9	27.8	31.1*
Nc1cccc2[nH]c(=O)c3ccccc3c12	30.7*	11.7	5.8	2.6	16.4	9.0	12.2
CCCCNc1c(-c2ccc(SC3CCCCC3)cc2)nc2cnccn12	33.8*!	-3.9	11.0	1.1	13.8	-17.2	14.2
COC(=O)[C@H]1C[C@@]2(c3ccccc3)c3ccccc3N(S(=O)(=O)c3ccccc3)[C@H]2N1	-5.3	4.0	0.6	x	-3.3	x	x
Cc1ccc(/C=N/Nc2cc(C)nc(NCc3ccccc3)n2)cc1	33.6*	5.5	-7.4	-3.4	1.3	-23.1	59.8*
Oc1ccc(NC(=S)Nc2ccc(O)cc2)cc1	49.2*	4.1	4.3	13.3	14.3	20.9	-7.2
O=C(CNc1cccc2ccccc12)N/N=C/c1ccc(C(=O)O)cc1	29.8*	22.9	2.6	-0.6	8.9	4.4	21.2
C=CC(=O)NC1CCCCN(CC)C1=O (stereo not drawn)	-1.3	14.7	4.8	x	-6.3	x	x
Cc1cc(=O)oc2c(O)c(O)ccc12	29.6*	3.8	11.8	10.0	10.1	12.7	1.1
CN1c2ccc(-c3cccc(F)c3)cc2[C@H]2[C@H](CCN2S(=O)(=O)c2cccc(F)c2)[C@H]1CO	12.0	9.1	-2.2	x	3.1	x	x
C/C(=N\Nc1nc2ccccc2[nH]1)c1ccc(Cl)s1	30.7*	4.1	-1.3	1.9	10.6	10.9	22.7
CCN1CCCCC(NC(=O)c2ccc(C)cc2)C1=O (stereo not drawn)	-10.3	1.9	-9.7	x	-7.3	x	x
O=C(O)c1cccc(NS(=O)(=O)c2ccc3c(c2)C(=O)c2ccccc2C3=O)c1	45.0*	29.2	1.1	-1.3	-5.5	2.0	36.7*
O=C1CCN(Cc2ccccc2)S(=O)(=O)c2ccc(F)cc21	0.5	-2.9	-2.4	-1.2	-0.7	-4.3	x
COc1ccc(NS(=O)(=O)c2cc(N)ccc2N2CCCC2)cc1	39.5*	18.0	7.4	-4.6	16.2	10.9	32.5*
CN(C(=O)Cn1cnc2ccccc2c1=O)C1CCS(=O)(=O)C1 (stereo not drawn)	49.7*	0.6	1.8	-2.7	6.8	-1.8	-9.3
Nc1[nH]n2c(=O)c3c(nc2c1N=Nc1ccc(Cl)cc1)CCCC3	31.0*	16.5	-1.6	2.6	6.6	3.8	33.5*
N=c1n(CCN2CCCCC2)c2ccccc2n1CC(=O)c1cccs1	42.8*	3.4	-3.5	5.5	1.4	1.9	12.7
CC(=O)N1N=C(c2cccc(O)c2)CC1c1cccs1 (stereo not drawn)	35.6*	2.0	-1.9	6.4	1.6	0.4	-4.1
O=C(NCC1COc2ccccc2O1)c1ccc(NC(=O)c2c(Cl)cccc2Cl)cc1 (stereo not drawn)	-46.9	3.9	-2.9	x	-20.0	x	x
Cc1c(Cc2ccccc2)c(=O)oc2c(O)c(O)ccc12	35.4*	21.1	6.7	7.7	-9.6	x	88.8*
Cc1cc(C)cc(NC(=O)OC2CC3CC2[C@H]2CCCCN2[C@H]3C)c1 (stereo partly drawn)	-2.1	3.6	-6.5	x	-2.2	x	x
CC(C)C(C#CC1CC1)N(Cc1ccc2c(c1)OCO2)C(N)=NC(=O)/C=C/c1ccccc1 (stereo not drawn)	-5.3	5.7	3.2	x	-1.5	x	x
CCOC(=O)Cn1c(COc2ccccc2OC)[n+](C)c2ccccc21	5.3	-0.9	1.9	12.2	0.1	x	x
